Measurements collected from several papers.
Each line is one published result; the experiments were not run side by side. ≈ marks a conversion by molar mass, not a printed value.

SMILES | tested on | assay | test system | setting | endpoint | value
CCn1cc(C(=O)O)c(=O)c2ccc(C)nc21 | Salmonella enterica | microbial growth | CHOLERAESUIS | 20 h, pH 5.5 | MIC | 1 µg/mL
Cc1cc(Cc2ccc(Cl)cc2)n(O)c(=O)c1 | Cryptococcus gattii | microbial growth |  |  | MIC80 | 3 µM (≈ 0.749 µg/mL)
CC1=NN(CNC(=O)c2ccccc2)C(=O)C1=NNn1c(-c2ccccc2)nc2ccccc2c1=O | Salmonella enterica | microbial growth, broth dilution | PARATYPHI | 24 h | MIC | 51.9 µM
Cc1cc(CC2CCCCC2)n(O)c(=O)c1 | Cryptococcus gattii | microbial growth |  |  | MIC80 | 1.7 µM (≈ 0.376 µg/mL)
COC[C@H](NC(=O)OCc1ccccc1)C(=O)N[C@@H](Cc1ccccc1)C(=O)N[C@@H](CC(C)C)C(=O)C(=O)Nc1ccccc1 | RPMI-8226 | cell growth or viability, MTS |  | 72 h | IC50 | 437 nM
CO/N=C(\C(=O)N[C@@H]1C(=O)N2C(C(=O)O)=C(CSc3nc(=O)c(=O)[nH]n3C)CS[C@H]12)c1csc(N)n1 | Salmonella enterica | microbial growth | CHOLERAESUIS | 20 h, pH 7.2 | MIC | 0.0625 µg/mL
O=c1[nH]cc(F)c(=O)[nH]1 | Shigella dysenteriae | microbial growth, broth dilution |  | 24 h | MIC | 4 µg/mL
CC(C)C[C@H](NC(=O)OCc1ccccc1)C(=O)N[C@@H](Cc1c[nH]c2ccccc12)C(=O)N[C@@H](CC(C)C)C(=O)C(=O)Nc1ccccc1 | RPMI-8226 | cell growth or viability, MTS |  | 72 h | IC50 | 313 nM
CCCCCCCCCCCC(=O)OC[C@H]1O[C@@H](n2cc(C)c(=O)[nH]c2=O)C[C@@H]1O | Bacillus cereus | microbial growth, broth dilution |  |  | MIC | 4 µg/mL
CC1=NN(CNc2ccc(O)cc2)C(=O)C1=NNn1c(-c2ccccc2)nc2ccccc2c1=O | Salmonella enterica | microbial growth, broth dilution | PARATYPHI | 24 h | MIC | 107 µM
COc1cccc(Cc2cc(C)cc(=O)n2O)c1 | Cryptococcus gattii | microbial growth |  |  | MIC80 | 2.3 µM (≈ 0.564 µg/mL)
CC1=CC[C@H]2O[C@]1(C)O[C@H]([C@H](C)/C=C(C)/C=C/C(O)=C1/C(=O)CNC1=O)[C@H]2C | Bacillus cereus | microbial growth |  |  | MIC | 3.13 µM
NC[C@H]1O[C@H](O[C@H]2[C@H](O)[C@@H](O[C@H]3O[C@H](CO)[C@@H](O)[C@H](N)[C@H]3O)[C@H](N)C[C@@H]2N)[C@H](N)C[C@@H]1O | Bacillus cereus | microbial growth | ATCC11778 |  | MIC | 18.8 µg/mL
CC(C=CC(O)=C1C(=O)CNC1=O)=CC(C)C1OC2(C)OC(C(O)C=C2C)C1C (stereo not drawn) | Bacillus cereus | microbial growth |  |  | MIC | > 100 µM
CO/N=C(\C(=O)N[C@@H]1C(=O)N2C(C(=O)O)=C(CSC(=O)c3ccco3)CS[C@H]12)c1csc(N)n1 | Salmonella enterica | microbial growth | CHOLERAESUIS | 20 h, pH 5.5 | MIC | 1 µg/mL
